# Assay results reported in the M2OR odorant receptor database.
# Positions count from the first letter of the chain named.
# System: T1, A0A140T8K4
# T1 sequence (whole entry): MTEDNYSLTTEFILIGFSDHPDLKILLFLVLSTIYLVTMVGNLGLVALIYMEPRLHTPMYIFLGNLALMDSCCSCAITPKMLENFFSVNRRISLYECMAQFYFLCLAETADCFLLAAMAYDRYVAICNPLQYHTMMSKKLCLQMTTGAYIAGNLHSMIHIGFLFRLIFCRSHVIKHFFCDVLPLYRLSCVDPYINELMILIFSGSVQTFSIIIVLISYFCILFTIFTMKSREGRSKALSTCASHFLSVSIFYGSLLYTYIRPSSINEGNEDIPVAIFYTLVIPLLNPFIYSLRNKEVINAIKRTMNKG
# Conditions: stereoisomer not certain
# Procedure, shortened: (§1)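 Each entry records the cell line, G-protein, co-transfected protein and tags used. Methods varied with the source, often transient luciferase assays in mammalian cell lines. A receptor–molecule pair is called responsive (active) if the original authors judged its signal statistically different from baseline and non-responsive (inactive) otherwise.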
row,SMILES,odorant receptor agonist call
1,CCC(C(=O)O)c1ccccc1 (stereo not given),inactive
2,CCCCCCCO,inactive
3,C=Cc1cnccn1,inactive
4,CCc1ncc(C)nc1CC,inactive
5,CCCCCO,inactive
6,CCc1nccnc1C(C)=O,inactive
7,Cc1nccnc1C,inactive
8,O=c1ccc2ccccc2o1,inactive
9,CCCCCCCC(C)=O,inactive
10,CCc1nccnc1CC,inactive

# System: T2, A0A1L1SVG7
# T2 sequence (whole entry): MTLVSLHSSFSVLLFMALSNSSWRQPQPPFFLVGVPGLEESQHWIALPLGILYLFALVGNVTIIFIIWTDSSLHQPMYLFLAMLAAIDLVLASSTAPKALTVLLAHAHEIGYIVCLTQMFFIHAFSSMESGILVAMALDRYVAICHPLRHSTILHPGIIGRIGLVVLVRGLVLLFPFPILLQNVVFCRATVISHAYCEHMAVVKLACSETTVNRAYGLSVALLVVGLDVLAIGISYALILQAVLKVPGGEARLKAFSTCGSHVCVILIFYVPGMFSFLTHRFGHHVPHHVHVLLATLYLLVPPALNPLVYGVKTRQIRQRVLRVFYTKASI
# Conditions: stereoisomer not certain
# Procedure, shortened: as §1
row,SMILES,odorant receptor agonist call
1,O=C1Cc2ccccc2O1,inactive
2,CCCCCCC(C)=O,inactive
3,O=C1CCOc2ccccc21,inactive
4,CCCCOC(=O)C(C)OC(=O)CCC (stereo not given),inactive
5,CCCCCCCCCO,inactive
6,CCCCCCOC(C)=O,inactive
7,CCCC(C)=O,inactive
8,CCCCCCCC(=O)[O-].[H+],inactive
9,CC(C)=CCCC(C)CCO (stereo not given),inactive
10,CCCCCCC(=O)[O-].[H+],inactive
11,CCC(C(=O)O)c1ccccc1 (stereo not given),inactive
12,CCCCCCCO,inactive
13,CCCCCO,inactive
14,O=c1ccc2ccccc2o1,inactive
15,CCCCCCCC(C)=O,inactive

# System: T3, A0A2J8MY22
# T3 sequence (whole entry): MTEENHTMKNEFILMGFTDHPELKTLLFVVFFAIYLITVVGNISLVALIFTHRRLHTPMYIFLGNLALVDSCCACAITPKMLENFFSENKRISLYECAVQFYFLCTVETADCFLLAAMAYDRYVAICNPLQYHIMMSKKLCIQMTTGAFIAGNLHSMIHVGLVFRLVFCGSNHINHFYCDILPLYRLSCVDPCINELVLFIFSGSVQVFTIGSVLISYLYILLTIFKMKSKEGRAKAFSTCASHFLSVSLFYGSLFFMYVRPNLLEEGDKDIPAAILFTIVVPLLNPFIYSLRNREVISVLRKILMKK
# Conditions: stereoisomer not certain
# Procedure, shortened: as §1
row,SMILES,odorant receptor agonist call
1,COc1nccnc1CC(C)C,active
2,Cc1cnc(C)c(C)n1,active
3,COc1cnccn1,active
4,CC1CCc2nccnc21 (stereo not given),active
5,CC(=O)c1cnccn1,active
6,CCC(C)c1nccnc1OC (stereo not given),active
7,CCc1cnc(C)c(C)n1,active
8,COc1nccnc1C(C)C,active
9,CC(=O)c1nccnc1C,active
10,Cc1cnc(C)cn1,active
11,Cc1cncc(C)n1,active
12,CCc1nccnc1C,active
13,Cc1cnccn1,active
14,CC1=NC(C)C(C)S1 (stereo not given),active
15,CCc1nccnc1OC,active
16,COC1=C(C)OC(C)C1=O (stereo not given),active
17,C=Cc1cnccn1,active
18,CCc1ncc(C)nc1CC,active
19,CCc1nccnc1C(C)=O,active
20,Cc1nccnc1C,active
21,CCc1nccnc1CC,active

# System: T4, A0A2R8ZIW4
# T4 sequence (whole entry): T3 sequence (whole entry) with V39I, I280V
# Conditions: stereoisomer not certain
# Procedure, shortened: as §1
row,SMILES,odorant receptor agonist call
1,COc1nccnc1CC(C)C,active
2,Cc1cnc(C)c(C)n1,active
3,COc1cnccn1,active
4,CC1CCc2nccnc21 (stereo not given),active
5,CC(=O)c1cnccn1,active
6,CCC(C)c1nccnc1OC (stereo not given),active
7,CCc1cnc(C)c(C)n1,inactive
8,COc1nccnc1C(C)C,active
9,CC(=O)c1nccnc1C,active
10,Cc1cnc(C)cn1,active
11,Cc1cncc(C)n1,active
12,CCc1nccnc1C,active
13,Cc1cnccn1,active
14,CC1=NC(C)C(C)S1 (stereo not given),active
15,CCc1nccnc1OC,active
16,COC1=C(C)OC(C)C1=O (stereo not given),inactive
17,C=Cc1cnccn1,active
18,CCc1ncc(C)nc1CC,active
19,CCc1nccnc1C(C)=O,active
20,Cc1nccnc1C,active
21,CCc1nccnc1CC,active

# System: T5, A0A3Q7SVK8
# T5 sequence (whole entry): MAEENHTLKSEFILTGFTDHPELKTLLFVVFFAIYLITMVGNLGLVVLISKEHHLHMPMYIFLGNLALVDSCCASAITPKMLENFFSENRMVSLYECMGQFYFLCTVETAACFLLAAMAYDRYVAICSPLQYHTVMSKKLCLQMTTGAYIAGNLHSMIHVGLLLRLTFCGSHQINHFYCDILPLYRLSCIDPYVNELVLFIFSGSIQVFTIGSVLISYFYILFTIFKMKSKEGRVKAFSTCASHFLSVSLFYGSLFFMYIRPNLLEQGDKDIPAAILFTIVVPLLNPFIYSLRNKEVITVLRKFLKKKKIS
# Conditions: stereoisomer not certain
# Procedure, shortened: as §1
row,SMILES,odorant receptor agonist call
1,COc1nccnc1CC(C)C,active
2,Cc1cnc(C)c(C)n1,active
3,COc1cnccn1,active
4,CC1CCc2nccnc21 (stereo not given),active
5,CC(=O)c1cnccn1,active
6,CCC(C)c1nccnc1OC (stereo not given),active
7,CCc1cnc(C)c(C)n1,inactive
8,COc1nccnc1C(C)C,active
9,CC(=O)c1nccnc1C,active
10,Cc1cnc(C)cn1,active
11,Cc1cncc(C)n1,active
12,CCc1nccnc1C,active
13,Cc1cnccn1,active
14,CC1=NC(C)C(C)S1 (stereo not given),active
15,CCc1nccnc1OC,active
16,COC1=C(C)OC(C)C1=O (stereo not given),inactive
17,C=Cc1cnccn1,active
18,CCc1ncc(C)nc1CC,active
19,CCc1nccnc1C(C)=O,active
20,Cc1nccnc1C,active
21,CCc1nccnc1CC,active

# System: T6, A0A6P3DZI2
# T6 sequence (whole entry): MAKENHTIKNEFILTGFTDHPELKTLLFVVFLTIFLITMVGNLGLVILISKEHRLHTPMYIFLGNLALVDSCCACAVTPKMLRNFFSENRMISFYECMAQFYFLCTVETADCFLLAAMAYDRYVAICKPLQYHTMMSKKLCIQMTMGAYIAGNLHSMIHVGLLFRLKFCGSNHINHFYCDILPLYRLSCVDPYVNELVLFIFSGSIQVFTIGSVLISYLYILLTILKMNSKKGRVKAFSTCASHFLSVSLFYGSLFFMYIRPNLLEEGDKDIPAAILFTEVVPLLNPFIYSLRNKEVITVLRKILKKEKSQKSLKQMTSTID
# Conditions: stereoisomer not certain
# Procedure, shortened: as §1
row,SMILES,odorant receptor agonist call
1,COc1nccnc1CC(C)C,inactive
2,Cc1cnc(C)c(C)n1,active
3,COc1cnccn1,inactive
4,CC1CCc2nccnc21 (stereo not given),inactive
5,CC(=O)c1cnccn1,inactive
6,CCC(C)c1nccnc1OC (stereo not given),inactive
7,CCc1cnc(C)c(C)n1,inactive
8,COc1nccnc1C(C)C,inactive
9,CC(=O)c1nccnc1C,inactive
10,Cc1cnc(C)cn1,inactive
11,Cc1cncc(C)n1,active
12,CCc1nccnc1C,inactive
13,Cc1cnccn1,inactive
14,CC1=NC(C)C(C)S1 (stereo not given),active
15,CCc1nccnc1OC,inactive
16,COC1=C(C)OC(C)C1=O (stereo not given),inactive
17,C=Cc1cnccn1,inactive
18,CCc1ncc(C)nc1CC,active
19,CCc1nccnc1C(C)=O,inactive
20,Cc1nccnc1C,inactive
21,CCc1nccnc1CC,inactive

# System: T7, A0A6P6H1F7
# T7 sequence (whole entry): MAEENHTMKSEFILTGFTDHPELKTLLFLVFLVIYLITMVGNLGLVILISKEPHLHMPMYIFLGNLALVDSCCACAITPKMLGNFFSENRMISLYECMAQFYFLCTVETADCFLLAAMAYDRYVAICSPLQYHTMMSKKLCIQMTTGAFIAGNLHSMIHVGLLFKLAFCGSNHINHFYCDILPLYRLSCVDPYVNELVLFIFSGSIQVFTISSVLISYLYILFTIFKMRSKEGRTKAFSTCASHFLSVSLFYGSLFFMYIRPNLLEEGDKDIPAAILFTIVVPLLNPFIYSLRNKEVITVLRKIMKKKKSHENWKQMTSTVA
# Conditions: stereoisomer not certain
# Procedure, shortened: as §1
row,SMILES,odorant receptor agonist call
1,COc1nccnc1CC(C)C,active
2,Cc1cnc(C)c(C)n1,active
3,COc1cnccn1,active
4,CC1CCc2nccnc21 (stereo not given),active
5,CC(=O)c1cnccn1,active
6,CCC(C)c1nccnc1OC (stereo not given),active
7,CCc1cnc(C)c(C)n1,inactive
8,COc1nccnc1C(C)C,active
9,CC(=O)c1nccnc1C,active
10,Cc1cnc(C)cn1,active
11,Cc1cncc(C)n1,active
12,CCc1nccnc1C,active
13,Cc1cnccn1,active
14,CC1=NC(C)C(C)S1 (stereo not given),active
15,CCc1nccnc1OC,active
16,COC1=C(C)OC(C)C1=O (stereo not given),inactive
17,C=Cc1cnccn1,active
18,CCc1ncc(C)nc1CC,active
19,CCc1nccnc1C(C)=O,active
20,Cc1nccnc1C,active
21,CCc1nccnc1CC,active
